Measurements reported in ChEMBL document CHEMBL5058577, “EUbOPEN Chemogenomics Library 2 (Multiplex)” (2022).

Test system: HEK-293T
Experiment: Multiplex assay against HEK293T
Type: toxicity, cell-based
Settings: human
Outline: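 Hoechst33342, BioTracker Green Microtubule Cytoskeleton Dye, MitoTracker Red and Annexin V Alexa Fluor 680 were added to live cells at seeding, and imaging on a CQ1 microscope at 37°C and 5% CO2 followed compound addition. Gating by CellPathfinder machine learning separated cells into Hoechst high-intensity objects or normal cells, then normal cells into healthy, pyknosed or fragmented nuclei, then pyknosed cells into mitotic or apoptotic. Per cents of healthy-nucleus cells are reported for the tubulin, mitochondrial-mass and membrane-permeability phenotypes.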

[1] = 12 h, 1 µM, compound concentration 1 uM, replicate 1
[2] = 12 h, 1 µM, compound concentration 1 uM, replicate 2
[3] = 12 h, 10 µM, compound concentration 10 uM, replicate 1
[4] = 12 h, 10 µM, compound concentration 10 uM, replicate 2
[5] = 24 h, 1 µM, compound concentration 1 uM, replicate 1
[6] = 24 h, 1 µM, compound concentration 1 uM, replicate 2
[7] = 24 h, 10 µM, compound concentration 10 uM, replicate 1
[8] = 24 h, 10 µM, compound concentration 10 uM, replicate 2
[9] = 48 h, 1 µM, compound concentration 1 uM, replicate 1
[10] = 48 h, 1 µM, compound concentration 1 uM, replicate 2
[11] = 48 h, 10 µM, compound concentration 10 uM, replicate 1
[12] = 48 h, 10 µM, compound concentration 10 uM, replicate 2

Cc1ccc(OCC(O)C(C)NC(C)C)c2c1CCC2.Cl (stereo not given)
Population Apoptotic (%) [1]: 34%
Population Fragmented Nuclei (%) [1]: 6%
Population Healthy Nuclei (%) [1]: 81%
Population Hoechst High Intensity Objects (%) [1]: 5%
Population Membrane Permeable-Phenotype (%) [1]: 0%
Population Mitochondria Different-Phenotype (%) [1]: 54%
Population Mitotic Cells (%) [1]: 65%
Population Normal (%) [1]: 94%
Population Pyknosed Nuclei (%) [1]: 12%
Population Tubulin-Different-Phenotype (%) [1]: 40%
Total Cell Count [1]: 409
Population Apoptotic (%) [2]: 45%
Population Fragmented Nuclei (%) [2]: 5%
Population Healthy Nuclei (%) [2]: 84%
Population Mitochondria Different-Phenotype (%) [2]: 65%
Population Mitotic Cells (%) [2]: 54%
Population Pyknosed Nuclei (%) [2]: 10%
Population Tubulin-Different-Phenotype (%) [2]: 22%
Total Cell Count [2]: 360
Population Apoptotic (%) [3]: 43%
Population Fragmented Nuclei (%) [3]: 7%
Population Healthy Nuclei (%) [3]: 67%
Population Hoechst High Intensity Objects (%) [3]: 3%
Population Membrane Permeable-Phenotype (%) [3]: 0%
Population Mitochondria Different-Phenotype (%) [3]: 66%
Population Mitotic Cells (%) [3]: 56%
Population Normal (%) [3]: 96%
Population Pyknosed Nuclei (%) [3]: 25%
Population Tubulin-Different-Phenotype (%) [3]: 61%
Total Cell Count [3]: 247
Population Fragmented Nuclei (%) [4]: 9%
Population Healthy Nuclei (%) [4]: 76%
Population Hoechst High Intensity Objects (%) [4]: 18%
Population Mitochondria Different-Phenotype (%) [4]: 79%
Population Normal (%) [4]: 81%
Population Pyknosed Nuclei (%) [4]: 14%
Population Tubulin-Different-Phenotype (%) [4]: 59%
Total Cell Count [4]: 323
Population Apoptotic (%) [5]: 35%
Population Fragmented Nuclei (%) [5]: 6%
Population Healthy Nuclei (%) [5]: 80%
Population Hoechst High Intensity Objects (%) [5]: 3%
Population Membrane Permeable-Phenotype (%) [5]: 0%
Population Mitochondria Different-Phenotype (%) [5]: 38%
Population Mitotic Cells (%) [5]: 64%
Population Normal (%) [5]: 96%
Population Pyknosed Nuclei (%) [5]: 12%
Population Tubulin-Different-Phenotype (%) [5]: 25%
Total Cell Count [5]: 548
Population Apoptotic (%) [6]: 28%
Population Fragmented Nuclei (%) [6]: 7%
Population Healthy Nuclei (%) [6]: 83%
Population Hoechst High Intensity Objects (%) [6]: 4%
Population Mitochondria Different-Phenotype (%) [6]: 45%
Population Mitotic Cells (%) [6]: 71%
Population Normal (%) [6]: 95%
Population Pyknosed Nuclei (%) [6]: 9%
Population Tubulin-Different-Phenotype (%) [6]: 17%
Total Cell Count [6]: 444
Population Apoptotic (%) [7]: 46%
Population Fragmented Nuclei (%) [7]: 11%
Population Healthy Nuclei (%) [7]: 71%
Population Hoechst High Intensity Objects (%) [7]: 5%
Population Membrane Permeable-Phenotype (%) [7]: 1%
Population Mitochondria Different-Phenotype (%) [7]: 53%
Population Mitotic Cells (%) [7]: 53%
Population Normal (%) [7]: 94%
Population Pyknosed Nuclei (%) [7]: 17%
Population Tubulin-Different-Phenotype (%) [7]: 47%
Total Cell Count [7]: 334
Population Apoptotic (%) [8]: 50%
Population Fragmented Nuclei (%) [8]: 9%
Population Healthy Nuclei (%) [8]: 78%
Population Hoechst High Intensity Objects (%) [8]: 11%
Population Membrane Permeable-Phenotype (%) [8]: 0%
Population Mitochondria Different-Phenotype (%) [8]: 60%
Population Mitotic Cells (%) [8]: 50%
Population Normal (%) [8]: 88%
Population Pyknosed Nuclei (%) [8]: 11%
Total Cell Count [8]: 399
Population Apoptotic (%) [9]: 24%
Population Fragmented Nuclei (%) [9]: 12%
Population Healthy Nuclei (%) [9]: 79%
Population Hoechst High Intensity Objects (%) [9]: 3%
Population Membrane Permeable-Phenotype (%) [9]: 0%
Population Mitochondria Different-Phenotype (%) [9]: 28%
Population Mitotic Cells (%) [9]: 75%
Population Normal (%) [9]: 96%
Population Pyknosed Nuclei (%) [9]: 8%
Population Tubulin-Different-Phenotype (%) [9]: 14%
Total Cell Count [9]: 804
Population Apoptotic (%) [10]: 26%
Population Fragmented Nuclei (%) [10]: 11%
Population Healthy Nuclei (%) [10]: 81%
Population Hoechst High Intensity Objects (%) [10]: 1%
Population Mitochondria Different-Phenotype (%) [10]: 27%
Population Mitotic Cells (%) [10]: 73%
Population Normal (%) [10]: 98%
Population Pyknosed Nuclei (%) [10]: 7%
Total Cell Count [10]: 660
Population Apoptotic (%) [11]: 40%
Population Fragmented Nuclei (%) [11]: 10%
Population Healthy Nuclei (%) [11]: 74%
Population Hoechst High Intensity Objects (%) [11]: 5%
Population Membrane Permeable-Phenotype (%) [11]: 0%
Population Mitochondria Different-Phenotype (%) [11]: 48%
Population Mitotic Cells (%) [11]: 59%
Population Normal (%) [11]: 94%
Population Pyknosed Nuclei (%) [11]: 14%
Population Tubulin-Different-Phenotype (%) [11]: 43%
Total Cell Count [11]: 435
Population Apoptotic (%) [12]: 34%
Population Fragmented Nuclei (%) [12]: 11%
Population Healthy Nuclei (%) [12]: 80%
Population Membrane Permeable-Phenotype (%) [12]: 1%
Population Mitochondria Different-Phenotype (%) [12]: 39%
Population Mitotic Cells (%) [12]: 66%
Population Pyknosed Nuclei (%) [12]: 8%
Population Tubulin-Different-Phenotype (%) [12]: 41%
Total Cell Count [12]: 611

COc1cc(C(=O)N2CC[C@@H](O)[C@@H](N)C2)cc2nc(-c3cc4ccccc4n3CC3CC3)n(C)c12.Cl
Population Apoptotic (%) [1]: 48%
Population Fragmented Nuclei (%) [1]: 6%
Population Healthy Nuclei (%) [1]: 79%
Population Hoechst High Intensity Objects (%) [1]: 10%
Population Membrane Permeable-Phenotype (%) [1]: 0%
Population Mitochondria Different-Phenotype (%) [1]: 56%
Population Mitotic Cells (%) [1]: 51%
Population Normal (%) [1]: 89%
Population Pyknosed Nuclei (%) [1]: 13%
Population Tubulin-Different-Phenotype (%) [1]: 52%
Total Cell Count [1]: 398
Population Apoptotic (%) [2]: 70%
Population Fragmented Nuclei (%) [2]: 2%
Population Healthy Nuclei (%) [2]: 77%
Population Hoechst High Intensity Objects (%) [2]: 15%
Population Mitochondria Different-Phenotype (%) [2]: 71%
Population Mitotic Cells (%) [2]: 29%
Population Normal (%) [2]: 84%
Population Pyknosed Nuclei (%) [2]: 20%
Population Tubulin-Different-Phenotype (%) [2]: 37%
Total Cell Count [2]: 281
Population Apoptotic (%) [3]: 71%
Population Fragmented Nuclei (%) [3]: 5%
Population Healthy Nuclei (%) [3]: 66%
Population Hoechst High Intensity Objects (%) [3]: 21%
Population Membrane Permeable-Phenotype (%) [3]: 0%
Population Mitochondria Different-Phenotype (%) [3]: 90%
Population Mitotic Cells (%) [3]: 28%
Population Normal (%) [3]: 78%
Population Pyknosed Nuclei (%) [3]: 28%
Population Tubulin-Different-Phenotype (%) [3]: 79%
Total Cell Count [3]: 260
Population Fragmented Nuclei (%) [4]: 4%
Population Healthy Nuclei (%) [4]: 80%
Population Hoechst High Intensity Objects (%) [4]: 18%
Population Membrane Permeable-Phenotype (%) [4]: 2%
Population Mitochondria Different-Phenotype (%) [4]: 88%
Population Normal (%) [4]: 81%
Population Pyknosed Nuclei (%) [4]: 15%
Population Tubulin-Different-Phenotype (%) [4]: 72%
Total Cell Count [4]: 350
Population Apoptotic (%) [5]: 42%
Population Fragmented Nuclei (%) [5]: 9%
Population Healthy Nuclei (%) [5]: 77%
Population Hoechst High Intensity Objects (%) [5]: 6%
Population Membrane Permeable-Phenotype (%) [5]: 0%
Population Mitochondria Different-Phenotype (%) [5]: 42%
Population Mitotic Cells (%) [5]: 57%
Population Normal (%) [5]: 93%
Population Pyknosed Nuclei (%) [5]: 13%
Population Tubulin-Different-Phenotype (%) [5]: 33%
Total Cell Count [5]: 527
Population Apoptotic (%) [6]: 60%
Population Fragmented Nuclei (%) [6]: 7%
Population Healthy Nuclei (%) [6]: 79%
Population Hoechst High Intensity Objects (%) [6]: 12%
Population Mitochondria Different-Phenotype (%) [6]: 64%
Population Mitotic Cells (%) [6]: 39%
Population Normal (%) [6]: 87%
Population Pyknosed Nuclei (%) [6]: 12%
Population Tubulin-Different-Phenotype (%) [6]: 30%
Total Cell Count [6]: 363
Population Apoptotic (%) [7]: 58%
Population Fragmented Nuclei (%) [7]: 8%
Population Healthy Nuclei (%) [7]: 70%
Population Hoechst High Intensity Objects (%) [7]: 18%
Population Membrane Permeable-Phenotype (%) [7]: 0%
Population Mitochondria Different-Phenotype (%) [7]: 94%
Population Mitotic Cells (%) [7]: 41%
Population Normal (%) [7]: 81%
Population Pyknosed Nuclei (%) [7]: 20%
Population Tubulin-Different-Phenotype (%) [7]: 78%
Total Cell Count [7]: 312
Population Apoptotic (%) [8]: 65%
Population Fragmented Nuclei (%) [8]: 6%
Population Healthy Nuclei (%) [8]: 78%
Population Hoechst High Intensity Objects (%) [8]: 21%
Population Mitochondria Different-Phenotype (%) [8]: 92%
Population Mitotic Cells (%) [8]: 34%
Population Normal (%) [8]: 78%
Population Pyknosed Nuclei (%) [8]: 15%
Population Tubulin-Different-Phenotype (%) [8]: 74%
Total Cell Count [8]: 411
Population Apoptotic (%) [9]: 24%
Population Fragmented Nuclei (%) [9]: 9%
Population Healthy Nuclei (%) [9]: 79%
Population Hoechst High Intensity Objects (%) [9]: 5%
Population Membrane Permeable-Phenotype (%) [9]: 0%
Population Mitochondria Different-Phenotype (%) [9]: 37%
Population Mitotic Cells (%) [9]: 75%
Population Normal (%) [9]: 94%
Population Pyknosed Nuclei (%) [9]: 10%
Population Tubulin-Different-Phenotype (%) [9]: 28%
Total Cell Count [9]: 816
Population Apoptotic (%) [10]: 64%
Population Healthy Nuclei (%) [10]: 80%
Population Hoechst High Intensity Objects (%) [10]: 7%
Population Mitochondria Different-Phenotype (%) [10]: 48%
Population Mitotic Cells (%) [10]: 36%
Population Normal (%) [10]: 92%
Population Tubulin-Different-Phenotype (%) [10]: 22%
Total Cell Count [10]: 520
Population Apoptotic (%) [11]: 76%
Population Fragmented Nuclei (%) [11]: 13%
Population Healthy Nuclei (%) [11]: 68%
Population Hoechst High Intensity Objects (%) [11]: 18%
Population Membrane Permeable-Phenotype (%) [11]: 0%
Population Mitochondria Different-Phenotype (%) [11]: 89%
Population Mitotic Cells (%) [11]: 23%
Population Normal (%) [11]: 81%
Population Pyknosed Nuclei (%) [11]: 17%
Population Tubulin-Different-Phenotype (%) [11]: 81%
Total Cell Count [11]: 386
Population Healthy Nuclei (%) [12]: 75%
Population Hoechst High Intensity Objects (%) [12]: 23%
Population Mitochondria Different-Phenotype (%) [12]: 87%
Population Normal (%) [12]: 76%
Population Pyknosed Nuclei (%) [12]: 10%
Population Tubulin-Different-Phenotype (%) [12]: 74%
Total Cell Count [12]: 467
